GalR3 antag – blocks the human galanin receptor 3; HEK293 GalR3-CNG cAMP membrane potential fluorescence; galR3 body fused to GalR1 C-terminus; O60755; AID 651719; inhibition, % at 3 µM; 360,000 compounds, 0.44% hits;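 active = inhibition above the screen-wide average plus 3 SD, cut at about 13% in these data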;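 also: forskolin and galanin both at EC90 stimulate the cells; cAMP rise reported by CNG channel membrane potential dye signal; 0% = forskolin plus galanin with DMSO and 100% = forskolin alone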
Target sequence (O60755 1-299 limits assumed): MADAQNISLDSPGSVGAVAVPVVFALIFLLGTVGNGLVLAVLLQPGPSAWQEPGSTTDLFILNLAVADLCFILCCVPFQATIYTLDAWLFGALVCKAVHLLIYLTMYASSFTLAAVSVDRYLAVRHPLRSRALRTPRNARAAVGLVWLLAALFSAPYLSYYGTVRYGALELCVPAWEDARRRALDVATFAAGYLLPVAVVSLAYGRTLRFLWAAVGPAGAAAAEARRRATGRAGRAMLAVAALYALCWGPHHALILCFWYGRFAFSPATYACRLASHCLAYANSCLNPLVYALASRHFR
TAAR1 ag – agonists of human TAAR1 | Q96RJ0 | CHO RD-HGA16 TAAR1, Fluo-8 calcium fluorescence; vehicle wells 0%, saturating PEA agonist 100% | activation, % at 3 µM | 360,000 compounds, 0.99% hits;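 active = activation above the mean activation of all test compounds in the run plus 3 SD, cut at about 38% in these data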
Target sequence (Q96RJ0 whole entry, looked up): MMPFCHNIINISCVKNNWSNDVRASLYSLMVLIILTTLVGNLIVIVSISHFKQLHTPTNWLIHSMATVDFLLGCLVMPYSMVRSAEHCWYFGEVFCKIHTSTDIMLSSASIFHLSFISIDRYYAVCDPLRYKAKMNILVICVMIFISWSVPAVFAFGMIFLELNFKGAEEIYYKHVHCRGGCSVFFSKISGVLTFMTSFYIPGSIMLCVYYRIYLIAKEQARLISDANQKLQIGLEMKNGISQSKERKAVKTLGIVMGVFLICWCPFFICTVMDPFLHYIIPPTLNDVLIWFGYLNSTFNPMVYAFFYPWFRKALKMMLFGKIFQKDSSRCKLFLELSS
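System: CHO-derived RD-HGA16 cells with stable Gα16 and human TAAR1. Times: 17-24 h plating, Fluo-8 75 min 37 °C, 30 min RT. Measured by: calcium-sensitive Fluo-8 signal, excitation 470-495, emission 515-575 nm. Read-out basis: % activation relative to PEA EC100 response. Control set: DMSO and PEA EC100. Repeats: no replicates (n 1).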
CHO parental Ca – counter-screen: ATP calcium response change in parental CHO cells; parental CHO-K1, ATP-induced calcium, Fluo-8 fluorescence; inhibition, % at 5.6 µM; AID 463079; 330,000 compounds, 0.63% hits;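 active = inhibition above that plate's mean sample inhibition plus 3 SD, cut at about 26% in these data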;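 also: 0% = ATP-challenged DMSO wells and 100% = DMSO wells without ATP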
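Assay system – parental CHO cells · Reagent – ATP stimulus · Detection – intracellular calcium via Fluo-8 no-wash fluorescent dye · Evaluation – percent inhibition of ATP-evoked calcium rise, normalized to controls · Controls – ATP wells versus no-ATP DMSO wells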
OX1R antag-1 – blocks the human orexin 1 receptor; O43613; CHO/OX1R cells, Fluo-8 calcium fluorescence, orexin A; inhibition, % at 5 µM; 330,000 compounds, 0.43% hits; AID 434989;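 active = inhibition above its plate's threshold, mean inhibition of all tested compounds on the plate plus 3 SD, cut at about 37% in these data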;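 also: 0% = orexin A challenge wells and 100% = SB-334867-A antagonist wells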
TAAR1 antag – human TAAR1 antagonism; 360,000 compounds, 1.5% hits; AID 624466; CHO RD-HGA16 TAAR1, Fluo-8 calcium fluorescence, antagonist; inhibition, % at 3 µM;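 active = inhibition above a per-plate cutoff, the mean inhibition of test compounds on that plate plus 3 SD, cut at about 49% in these data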;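 also: 0% = DMSO plus EC80 beta-PEA response and 100% = DMSO alone without agonist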
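Assay system: CHO-derived RD-HGA16 cells stably expressing human TAAR1 plus Gα16. Timing: 140 s kinetic read after compound, 140 s after agonist. Technique: kinetic Fluo-8 calcium fluorescence measurement. Measure: % inhibition of agonist calcium response.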
OX1R antag-2 – blocks the human orexin 1 receptor | OX1R-expressing cells, FRET antagonist read-out | AID 485270 | 330,000 compounds, 1.8% hits | inhibition, % at 6.6 µM; in the data active = inhibition mostly above about 38%, no sharp cut-off; inactive = mostly below about 40%;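 also: 0% = agonist challenge alone and 100% = reference antagonist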
TAAR1 nonsel count – nonselective antagonist in TAAR1 antagonist counter-screen. shares compounds with TAAR1 antag. counterscreen cell line, calcium fluorescence, antagonist mode. inhibition, % at 3 µM. 2,400 compounds, 77% hits. AID 651780; in the data active = inhibition above about 22%;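 also: CHO-Ga16 host cells stimulated with ATP at an EC80 level; 0% = agonist EC80 plus vehicle and 100% = vehicle without agonist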
TAAR1 ant conf – confirmation of human TAAR1 antagonists | shares compounds with TAAR1 antag | TAAR1-expressing cells, fluorescence antagonist read-out | inhibition, % at 3 µM | 2,400 compounds, 40% hits; in the data active = inhibition above about 49%;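 also: CHO-Ga16 host cells challenged with agonist PEA near its EC80; 0% = agonist at EC80 plus vehicle and 100% = vehicle with no agonist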
Ga16 nonsel ag – nonselective Ga16 agonist in TAAR1 antagonist counter-screen; shares compounds with TAAR1 antag; Ga16-expressing cells, calcium fluorescence, agonist counterscreen; AID 651953; activation, % at 3 µM; 2,400 compounds, 18% hits; in the data active = activation above about 12%;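 also: 0% = vehicle wells and 100% = saturating stimulus response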
TAAR1 ag counter – counter-screen for human TAAR1 antagonists: TAAR1 agonists; hTAAR1 cell line, fluorescence activation, agonist mode; shares compounds with TAAR1 antag; 2,400 compounds, 2% hits; activation, % at 3 µM; in the data active = activation above about 37%;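 also: CHO cells stably expressing TAAR1 with calcium dye readout; 0% = DMSO vehicle and 100% = full agonist response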
The depositor's hits bear a star; / = not tested or not shown; ! = a repeat was not active. Sampled rows, rich in hits. Any-hit rate of the full collection: about 4.2%.

SMILES | GalR3 antag | TAAR1 ag | CHO parental Ca | OX1R antag-1 | TAAR1 antag | OX1R antag-2 | TAAR1 nonsel count | TAAR1 ant conf | Ga16 nonsel ag | TAAR1 ag counter
CC(C)(C)OC(=O)NCc1ccc(CNC(=O)c2[nH]cnc2C(=O)Nc2ccccc2F)cc1 | -4 | 13 | / | / | 71* | / | 42* | 46 | 11 | 13
Cc1cc(S(=O)(=O)N2CCCC(N(C)CCc3ccccn3)C2)c(C)s1 (stereo not drawn) | -2 | 9 | -19 | -22 | -20 | 27 | / | / | / | /
COC(=O)CSc1nc2ccc(NC(=O)c3ccccc3C(=O)N3CCOCC3)cc2s1 | -12 | 22 | -25 | -19 | 55* | 25 | 24* | 50* | 9 | 8
CC(OC(=O)c1cnccn1)C(=O)Nc1nc(-c2cccc([N+](=O)[O-])c2)cs1 (stereo not drawn) | -3 | 17 | -14 | -22 | 52* | 17 | 24* | 27 | 7 | 4
O=c1cc(Nc2ccc3c(c2)OCCO3)[nH]c(=O)n1C1CCCCC1 | -3 | 10 | -17 | -18 | 9 | 12 | / | / | / | /
Cc1cccc(CN2C(=O)/C(=C\c3ccc(C(=O)NCCN4CCOCC4)cc3)Sc3ccccc32)c1 | / | / | -13 | 4 | / | 12 | / | / | / | /
COC(=O)C(=C/C=C/c1cccnc1)C(=O)OC | 1 | 2 | -21 | 2 | -12 | 40 | / | / | / | /
CCOC(=O)c1ccccc1NC(=O)COC(=O)c1cc([N+](=O)[O-])ccc1N1CCOCC1 | -5 | 1 | -9 | -12 | 59* | 43 | 27* | 30 | 7 | 3
CC1Nc2ncnc(N3CCN(c4ccccc4)CC3)c2N(Cc2ccccc2)C1=O (stereo not drawn) | -6 | 24 | -22 | -15 | 50* | 1 | 22* | 35 | 7 | 13
CCNC(=S)N/N=C/c1cc(C)n(-c2ccc(Cl)cc2)c1C | -1 | 11 | -30 | -17 | 101* | 15 | 12 | 77* | 8 | 24
CC(NCC(O)COc1ccc2ccccc2c1)c1ccccc1 (stereo not drawn) | -17 | 31 | 9 | -24 | 32 | -9 | / | / | / | /
Cc1ccc(OCC(=O)Nc2sc3c(c2C#N)CCC3)cc1 | 0 | 0 | -18 | -40 | 51* | 26 | 0 | -7 | -1 | 0
O=C(c1cc(-c2cccc3ccccc23)nc2ccccc12)N1CCN(CCO)CC1 | -1 | 16 | -16 | -29 | 54* | 7 | 28* | 44 | 9 | 10
O=C(COC(=O)c1cccnc1Cl)Nc1nc(-c2ccccc2)cs1 | -13 | 17 | -1 | -6 | 68* | 23 | 33* | 47 | 12* | 14
N#Cc1cc2c(nc1Cl)CCCC2 | 0 | 1 | 0 | 10 | 17 | 14 | / | / | / | /
CCC(C)(C)n1nnnc1C(c1ccccc1)N1CCc2ccccc2C1 (stereo not drawn) | -3 | 13 | -4 | -18 | 12 | 7 | / | / | / | /
CCN(C[C@H]1N[C@@](CC)(C(=O)OC)[C@H]2C(=O)N(Cc3ccccc3)C(=O)[C@@H]12)C(=O)c1ccccc1 | -4 | 17 | -17 | -32 | 50* | -2 | 25* | 43 | 11 | 12
Cc1cccc2sc(NNC(=O)c3cc(-c4cccs4)nc4ccccc34)nc12 | -5 | 16 | -1 | -14 | 68* | 17 | 51* | 54* | 15* | 11
CCS(=O)(=O)c1ccc(-c2cccc(NC(=O)c3ccco3)c2)nn1 | -1 | 2 | -13 | -11 | -14 | 14 | / | / | / | /
O=C(NCCc1ccccc1)C(=O)NCC1OCCN1S(=O)(=O)c1ccc(Cl)cc1 (stereo not drawn) | -6 | 14 | -18 | -22 | -5 | 25 | / | / | / | /
COc1ccc(S(=O)(=O)NCc2csc(-c3cccnc3)n2)cc1 | / | 1 | -11 | -7 | -11 | 13 | / | / | / | /
Cc1ccc(N=CC=C2OC(C)(C)C(C)(C)O2)cc1 | 2 | 0 | -18 | -21 | -10 | -2 | / | / | / | /
CC(C)(C)OC(=O)NCCCCCNC(=O)c1[nH]cnc1C(=O)Nc1ccc(Cl)cc1 | -6 | 15 | -12 | -27 | 55* | -1 | 27* | 42 | 5 | 3
CCC1CN(C(=O)N2CCC(C(=O)NCCc3ccccc3OC)CC2)c2ccccc2O1 (stereo not drawn) | 1 | 13 | -13 | -28 | 75* | 8 | 29* | 54* | 11 | 15
Cc1sc2ncnc(N3CCC(C(=O)NNC(=O)COc4cccc(C(F)(F)F)c4)CC3)c2c1C | -4 | 17 | -7 | -25 | 64* | 23 | 28* | 41 | 11 | 28
SMILES | GalR3 antag | TAAR1 ag | CHO parental Ca | OX1R antag-1 | TAAR1 antag | OX1R antag-2 | TAAR1 nonsel count | TAAR1 ant conf | Ga16 nonsel ag | TAAR1 ag counter
CC(C)(C)S(=O)N1Cc2cc(C(=O)O)nc(-c3cccc(-c4cc5ccccc5o4)c3)c2[C@H]1CCO (stereo partly drawn) | -4 | 1 | / | / | -8 | / | / | / | / | /
CC1=CC[C@@]23CCCN2C(=O)CCC[C@H]3C1 | -5 | 4 | -12 | 2 | -25 | 0 | / | / | / | /
CCCn1c(N)c(C(=O)CN(C)CC(=O)Nc2c(Cl)cccc2Cl)c(=O)[nH]c1=O | -2 | 1 | -6 | 6 | -2 | 2 | / | / | / | /
CSc1ncccc1C(=O)OCC(=O)N1CCCC1 | -1 | -3 | -6 | 11 | 101* | 2 | -4 | -12 | 8 | 3
C#Cc1cccc(NC(=O)c2ccc3c(c2)C(=O)N(Cc2cccnc2)C3=O)c1 | -2 | 15 | -4 | -10 | 85* | 15 | 42* | 61* | 14* | 14
Cc1ccc(NC(=O)CCN2C(=O)C3CC=CCC3C2=O)cc1Cl (stereo not drawn) | -2 | 1 | -8 | -2 | -3 | 2 | / | / | / | /
COCCN(C(=O)Cc1cccs1)C(C(=O)NCc1ccc(OC)cc1)c1ccc(C(C)C)cc1 (stereo not drawn) | -1 | 15 | 14 | 20 | 64* | 11 | 29* | 54* | 10 | 13
CN(C1CCCCC1)S(=O)(=O)c1ccc(NC(=O)C2CCCCC2)cc1 | 0 | 32 | -14 | -6 | 8 | 3 | / | / | / | /
